Four molecules from ChEMBL document CHEMBL2331462, “Antiallodynic and analgesic effects of maslinic acid, a pentacyclic triterpenoid from Olea europaea” (J Nat Prod, 2013) can be followed below.

Structures are written as SMILES. Calls of active or inactive are those of the source.

The subject of data set [1] is Mus musculus. Put plainly: Neurotoxicity in CD-1 mouse assessed as impairment in motor coordination at 8 mg/kg, sc measured up to 3 hrs by rotarod test. Type of data set: toxicity, organism-based. Details: dose 8 mg/kg, route subcutaneous. As to conditions: in vivo. The method, boiled down: (§1)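 Female CD-1 mice trained three times on an accelerating rotarod (4 to 40 rpm over 5 min) 24 h before testing. Sc dosing in 2% Tween 80; latency to fall (300 s cutoff) recorded just before and 30, 60, 120 and 180 min after injection. 8−12 mice per group, two-way repeated-measures ANOVA with Bonferroni.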
For orientation: Falling from the rotarod earlier than controls is read as motor impairment.

Data set [2] has as its system Mus musculus. Put plainly: Neurotoxicity in CD-1 mouse assessed as impairment in motor coordination at 64 mg/kg, sc measured up to 3 hrs by rotarod test. Type of data set: toxicity, organism-based. Details: dose 64 mg/kg, route subcutaneous. The settings on record: in vivo. The method, boiled down:
as §1

Data set [3] deals with Mus musculus. Put plainly: Antiallodynic activity against capsaicin-induced secondary mechanical pain in CD-1 mouse assessed as paw withdrawal-latency at 64 mg/kg, sc measured after 30 mins post compound administration. Type of data set: functional, organism-based. Also noted: dose 64 mg/kg. The method, boiled down:
(§2)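 Female CD-1 mice, sc dosing in 2% Tween 80 (5 mL/kg) 30 min before testing. Capsaicin (1 μg in 20 μL 1% DMSO) given ipl; 15 min later a 0.5 g force was applied with an electronic von Frey device ≥5 mm from the injection site toward the toes. Paw withdrawal latency recorded over three trials at 30 s intervals, 50 s cutoff. 8−12 mice per group, two-way ANOVA with Bonferroni.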

Data set [4] concerns Mus musculus. As to the kind of experiment: Analgesic activity in CD-1 mouse assessed as inhibition of acetic acid-induced writhing response at 64 to 256 mg/kg, sc measured after 30 mins. Type of data set: functional, organism-based. Summed up: (§3)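 Female CD-1 mice (25−30 g), dosed sc interscapularly in 2% Tween 80 in water (5 mL/kg), 30 min before ip 0.6% acetic acid (10 mL/kg). Writhes (torso stretches with back arching and leg extension) counted cumulatively over 30 min. Mean ± SEM of 8−12 mice per group versus vehicle, one-way ANOVA with Bonferroni.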
Background: Writhing tests count abdominal constrictions after an irritant is injected.

Data set [5] concerns Mus musculus. As to the kind of experiment: Neurotoxicity in CD-1 mouse assessed as impairment in motor coordination at 512 mg/kg, sc measured up to 3 hrs by rotarod test. The data set is classed as toxicity, organism-based. Details: dose 512 mg/kg, route subcutaneous. The settings on record: in vivo. The method, boiled down:
as §1

The subject of data set [6] is Mus musculus. Put plainly: Antiallodynic activity against capsaicin-induced secondary mechanical pain in sc dosed CD-1 mouse assessed as paw withdrawal-latency measured after 30 mins post compound administration. Type of data set: functional, organism-based. The method, boiled down: as §2
The test system of data set [7] is Mus musculus. Put plainly: Antinociceptive activity in CD-1 mouse assessed as reduction of formalin-induced inflammatory pain at 1 % administered topically 15 mins challenge measured after 10 to 50 mins. The data set is classed as functional, organism-based. The method, boiled down:
(§4)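 Female CD-1 mice, unanesthetized and restrained. 0.1 g of a 1% compound-enriched Carbopol gel (1% Carbopol, 2% triethanolamine, 5% propylene glycol) or vehicle gel was spread on the plantar hindpaw, ipsilateral or contralateral, 15 min before intraplantar formalin (20 μL, 5%). Licking/biting time scored for phase 1 (0−5 min) and phase 2 (10−50 min). 8−12 mice per group.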

The subject of data set [8] is Mus musculus. As to the kind of experiment: Antinociceptive activity in CD-1 mouse assessed as reduction of formalin-induced inflammatory pain at 1 % administered topically 15 mins challenge measured up to 5 mins. Type of data set: functional, organism-based. Summed up: as §4
Data set [9] has as its system Mus musculus. Put plainly: Analgesic activity in CD-1 mouse assessed as inhibition of acetic acid-induced writhing response at 100 mg/kg, sc measured after 30 mins. The data set is classed as functional, organism-based. Details: dose 100 mg/kg. The method, boiled down: as §3
The subject of data set [10] is Mus musculus. As to the kind of experiment: Antinociceptive activity in CD-1 mouse assessed as reduction of formalin-induced inflammatory pain at 100 mg/kg, sc administered 15 mins challenge measured after 10 to 50 mins. Details: dose 100 mg/kg. Type of data set: functional, organism-based.
Data set [11] has as its system Mus musculus. Put plainly: Antinociceptive activity in CD-1 mouse assessed as reduction of formalin-induced inflammatory pain at 100 mg/kg, sc administered 15 mins challenge measured up to 5 mins. The data set is classed as functional, organism-based. Details: dose 100 mg/kg.
For data set [12], the system named is Mus musculus. As to the kind of experiment: Antiallodynic activity against capsaicin-induced secondary mechanical pain in CD-1 mouse assessed as paw withdrawal-latency at 100 mg/kg, sc measured after 30 mins post compound administration. Also noted: dose 100 mg/kg. The data set is classed as functional, organism-based. Summed up:
as §2

Consider `NCC(CC(=O)O)c1ccc(Cl)cc1` (configuration not stated) [BACLOFEN], for which the Activity result in the data set on Mus musculus [1] is given as “Toxic”.
For `CC(C)C[C@H](CN)CC(=O)O` [PREGABALIN], the Activity entry in the data set with Mus musculus [2] is reported as “Toxic”. For the same molecule, the outcome in the data set with Mus musculus [3] was Active.
For `CC1(C)CC[C@]2(C(=O)O)CC[C@]3(C)C(=CC[C@@H]4[C@@]5(C)C[C@@H](O)[C@H](O)C(C)(C)[C@@H]5CC[C@]43C)[C@@H]2C1` [MASLINIC ACID], the inhibition result in the data set on Mus musculus [4] is “Active”. Also, the figures for the Activity entry with Mus musculus [5] and in the data set on Mus musculus [6] were “Non-toxic” and “Dose-dependent effect”, respectively. Also, the result with Mus musculus [7] was Active. The result in the data set with Mus musculus [8] was inactive.
With `CC(C)Cc1ccc(C(C)C(=O)O)cc1` (configuration not stated), the inhibition entry in the data set with Mus musculus [9] was “Active”. In addition, the outcome in the data set with Mus musculus [10] was Active. For the same molecule, the result in the data set with Mus musculus [11] and in the data set on Mus musculus [12] was inactive.
